ChEMBL document CHEMBL2069233, “New hypotheses for the binding mode of 4- and 7-substituted indazoles in the active site of neuronal nitric oxide synthase” (Bioorg Med Chem, 2012)

Key:
Nitric oxide synthase 1 = Nitric oxide synthase 1 (Rattus norvegicus, UniProt P29476); experiment: Inhibition of nNOS in rat cerebellum homogenates assessed as reduction in conversion of L-[3H]arginine to L-[3H]citrulline; format: tissue-based
Method in brief: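 Rat cerebellum homogenate as nNOS source; L-[3H]arginine to L-[3H]citrulline conversion with 1 mM CaCl2, 200 μM β-NADPH, 0.88 μM L-arginine plus 0.12 μM L-[3H]arginine, 15 min at 37 °C. Compounds in DMSO 0.4%, tested at 0.01, 0.1, 1, 10 and 100 μM. IC50 taken from inhibition curves, mean ± sem over 3–7 experiments.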

[1] = target: Nitric oxide synthase 1 (Rattus norvegicus) (UniProt P29476); experiment: Inhibition of nNOS in rat cerebellum homogenates assessed as reduction in conversion of L-[3H]arginine to L-[3H]citrulline at 100 uM; format: tissue-based
Sequence of Nitric oxide synthase 1 (Rattus norvegicus) (P29476 whole entry): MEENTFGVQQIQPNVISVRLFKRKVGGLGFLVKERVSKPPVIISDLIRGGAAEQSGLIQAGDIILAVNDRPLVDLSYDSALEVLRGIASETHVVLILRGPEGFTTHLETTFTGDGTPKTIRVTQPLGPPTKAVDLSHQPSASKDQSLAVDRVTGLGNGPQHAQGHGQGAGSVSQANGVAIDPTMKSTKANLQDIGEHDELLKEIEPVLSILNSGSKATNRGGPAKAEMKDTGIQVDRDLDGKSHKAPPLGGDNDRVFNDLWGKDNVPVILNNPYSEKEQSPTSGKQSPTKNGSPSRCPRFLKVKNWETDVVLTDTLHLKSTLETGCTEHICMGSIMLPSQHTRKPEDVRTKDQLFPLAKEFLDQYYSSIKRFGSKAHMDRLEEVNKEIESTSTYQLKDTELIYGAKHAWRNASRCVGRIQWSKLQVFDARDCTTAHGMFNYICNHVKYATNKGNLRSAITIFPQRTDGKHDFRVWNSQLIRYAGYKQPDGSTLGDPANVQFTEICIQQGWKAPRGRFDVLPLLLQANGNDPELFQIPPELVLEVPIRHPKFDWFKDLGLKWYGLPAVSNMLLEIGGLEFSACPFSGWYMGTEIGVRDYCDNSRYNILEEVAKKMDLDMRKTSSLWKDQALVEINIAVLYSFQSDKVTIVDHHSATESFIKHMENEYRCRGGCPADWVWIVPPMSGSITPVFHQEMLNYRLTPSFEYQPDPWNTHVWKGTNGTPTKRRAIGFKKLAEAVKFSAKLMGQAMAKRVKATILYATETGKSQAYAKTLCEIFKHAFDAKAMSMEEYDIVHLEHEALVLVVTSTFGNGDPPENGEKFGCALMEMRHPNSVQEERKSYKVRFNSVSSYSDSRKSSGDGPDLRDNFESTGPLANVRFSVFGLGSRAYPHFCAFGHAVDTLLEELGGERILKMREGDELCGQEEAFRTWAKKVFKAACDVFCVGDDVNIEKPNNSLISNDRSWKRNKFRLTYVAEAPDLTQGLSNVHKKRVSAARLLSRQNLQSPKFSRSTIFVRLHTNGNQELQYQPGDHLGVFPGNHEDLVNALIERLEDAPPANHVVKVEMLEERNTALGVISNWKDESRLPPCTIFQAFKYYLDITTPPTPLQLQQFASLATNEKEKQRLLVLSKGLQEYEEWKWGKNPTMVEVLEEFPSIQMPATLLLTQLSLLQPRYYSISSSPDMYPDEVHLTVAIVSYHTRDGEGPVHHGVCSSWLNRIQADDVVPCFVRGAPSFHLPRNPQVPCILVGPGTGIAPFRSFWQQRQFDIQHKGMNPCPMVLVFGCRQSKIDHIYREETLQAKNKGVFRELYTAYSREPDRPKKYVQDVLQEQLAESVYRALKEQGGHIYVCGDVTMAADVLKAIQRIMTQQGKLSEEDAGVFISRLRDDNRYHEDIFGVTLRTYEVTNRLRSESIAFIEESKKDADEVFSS

Sequence of Nitric oxide synthase 1 (P29476 whole entry): as above

Row | SMILES | IC50 (Nitric oxide synthase 1) [µM] | inhibition [1] [%]
1 | Cn1ncc2c([N+](=O)[O-])cccc21 | 10.6 | 86
2 | CCn1ncc2c(Br)cccc21 | 72.5 | 61
3 | Cn1cc2c(Br)cccc2n1 | > 100 | 19
4 | Cn1ncc2c(Br)cccc21 | 28.2 | 75
5 | Cn1cc2c([N+](=O)[O-])cccc2n1 | > 100 | 34
6 | CCn1cc2c([N+](=O)[O-])cccc2n1 | > 100 | 34
7 | N#Cc1cccc2[nH]ncc12 | 42.5 | 63
8 | CCn1cc2c(Br)cccc2n1 | > 100 | 0
9 | CCn1ncc2c([N+](=O)[O-])cccc21 | 51.7 | 67
